This note sets out measurements from ChEMBL document CHEMBL1157505, “Design and in vitro characterization of highly sst2-selective somatostatin antagonists suitable for radiotargeting” (J Med Chem, 2008).

The target in assay [1] is Somatostatin receptor type 1 (Homo sapiens, UniProt P30872). Kind of assay: Displacement of [125I][LTT]SRIF28 from human cloned sst1 receptor by autoradiography. Background: Loss of bound radioactivity is the signal in a displacement assay; it reports binding, not function.
Chain of Somatostatin receptor type 1 (P30872 whole entry): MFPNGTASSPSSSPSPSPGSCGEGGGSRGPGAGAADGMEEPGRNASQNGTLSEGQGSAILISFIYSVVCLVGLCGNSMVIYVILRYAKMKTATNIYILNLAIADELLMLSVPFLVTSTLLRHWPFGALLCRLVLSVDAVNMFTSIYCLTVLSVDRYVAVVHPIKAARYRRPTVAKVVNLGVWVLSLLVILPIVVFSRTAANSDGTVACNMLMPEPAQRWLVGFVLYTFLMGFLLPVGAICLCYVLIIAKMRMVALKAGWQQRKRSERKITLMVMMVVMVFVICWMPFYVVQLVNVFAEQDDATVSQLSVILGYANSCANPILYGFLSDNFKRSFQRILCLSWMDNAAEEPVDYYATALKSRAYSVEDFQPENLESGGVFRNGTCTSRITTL
Assay [2] addresses T1, Somatostatin receptor type 2 (Homo sapiens, UniProt P30874). Kind of assay: Displacement of [125I][LTT]SRIF28 from human cloned sst2 receptor by autoradiography.
The target in assay [3] is Somatostatin receptor type 3 (Homo sapiens, UniProt P32745). Kind of assay: Displacement of [125I][LTT]SRIF28 from human cloned sst3 receptor by autoradiography.
Chain of Somatostatin receptor type 3 (P32745 whole entry): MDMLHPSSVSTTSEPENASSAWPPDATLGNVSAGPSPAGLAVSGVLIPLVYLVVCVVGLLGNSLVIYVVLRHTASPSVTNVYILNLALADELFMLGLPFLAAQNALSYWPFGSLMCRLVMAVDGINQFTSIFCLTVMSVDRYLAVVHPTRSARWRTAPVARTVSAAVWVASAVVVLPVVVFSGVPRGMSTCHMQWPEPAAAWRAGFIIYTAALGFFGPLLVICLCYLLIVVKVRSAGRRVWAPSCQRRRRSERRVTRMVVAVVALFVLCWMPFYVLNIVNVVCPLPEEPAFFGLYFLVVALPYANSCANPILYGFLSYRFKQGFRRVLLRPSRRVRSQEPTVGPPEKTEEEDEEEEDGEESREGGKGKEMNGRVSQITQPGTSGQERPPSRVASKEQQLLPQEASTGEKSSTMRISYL
The target of assay [4] is Somatostatin receptor type 4 (Homo sapiens, UniProt P31391). Nature of the assay: Displacement of [125I][LTT]SRIF28 from human cloned sst4 receptor by autoradiography.
Chain of Somatostatin receptor type 4 (P31391 whole entry): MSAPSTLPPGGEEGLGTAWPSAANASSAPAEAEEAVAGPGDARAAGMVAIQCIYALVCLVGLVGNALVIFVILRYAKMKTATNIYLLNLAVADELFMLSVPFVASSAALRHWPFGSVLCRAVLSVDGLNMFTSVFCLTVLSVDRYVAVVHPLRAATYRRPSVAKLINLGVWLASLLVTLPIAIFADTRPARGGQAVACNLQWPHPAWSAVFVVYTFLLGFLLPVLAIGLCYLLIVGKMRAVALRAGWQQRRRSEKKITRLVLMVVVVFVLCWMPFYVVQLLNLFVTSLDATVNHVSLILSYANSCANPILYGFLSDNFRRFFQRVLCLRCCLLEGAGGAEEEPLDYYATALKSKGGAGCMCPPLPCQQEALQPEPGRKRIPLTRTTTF
The target of assay [5] is Somatostatin receptor type 5 (Homo sapiens, UniProt P35346). Kind of assay: Displacement of [125I][LTT]SRIF28 from human cloned sst5 receptor by autoradiography.
Chain of Somatostatin receptor type 5 (P35346 whole entry): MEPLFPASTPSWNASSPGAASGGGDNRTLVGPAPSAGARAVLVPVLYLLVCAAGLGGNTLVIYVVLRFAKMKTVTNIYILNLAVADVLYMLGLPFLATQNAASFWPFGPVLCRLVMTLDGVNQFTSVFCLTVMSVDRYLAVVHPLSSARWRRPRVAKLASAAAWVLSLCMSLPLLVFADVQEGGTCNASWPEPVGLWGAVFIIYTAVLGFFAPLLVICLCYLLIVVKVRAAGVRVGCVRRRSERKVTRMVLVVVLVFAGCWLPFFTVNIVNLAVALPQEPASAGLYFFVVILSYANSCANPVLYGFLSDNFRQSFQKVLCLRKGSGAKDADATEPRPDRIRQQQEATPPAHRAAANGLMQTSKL
The target in assay [6] is T1, Somatostatin receptor type 2. Nature of the assay: Antagonist activity at T7 epitope tagged human cloned sst2 expressed in HEK293 cells assessed as intracellular calcium release upto 10 uM. The assay is classed as functional, cell-based. The method in brief: (§1)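 HEK-sst2 cells seeded on poly-D-lysine, cultured 1 day, loaded with Fluo-4NW dye (assay buffer HBSS/20 mM HEPES, 2.5 mM probenecid) 30 min 37 °C plus 30 min RT. Analogues alone up to 10 μM, or [Tyr3]-octreotide with 100-fold excess analogue; fluorescence (ex 485/em 520 nm) recorded 60 s at RT; percentage of ionomycin (25 μM) maximum over baseline; ≥3 experiments in triplicate.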

The target is the same in assay [7]. Nature of the assay: Antagonist activity at T7 epitope tagged human cloned sst2 expressed in HEK293 cells assessed as [Tyr3]octreotide-induced intracellular calcium release upto 10 uM. The assay is classed as functional, cell-based. The method in brief: as §1
Background: Calcium assays in cells follow changes in intracellular calcium, usually with a dye or a luminescent sensor.

For assay [8] the target is unchanged. Nature of the assay: Antagonist activity at T7 epitope tagged human cloned sst2 receptor expressed in HEK293 cells assessed as inhibition of [Tyr3]octreotide-induced receptor internalization upto 10 uM. The assay is classed as functional, cell-based. The procedure, abridged:
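Surface T7-tagged sst2 on HEK-sst2 cells labelled with anti-T7 antibody 2 h RT in DMEM-LH, then cells exposed 30 min at 37 °C to analogue (alone up to 10 μM or with [Tyr3]-octreotide), fixed in 3% paraformaldehyde, probed with HRP anti-mouse IgG, ABTS read at OD405; surface receptor as % of untreated; mean ± SEM, three experiments in duplicate.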

Assay [9] has the same target. Kind of assay: Antagonist activity at T7 epitope tagged human cloned sst2 receptor expressed in HEK293 cells assessed as inhibition of [Tyr3]octreotide-induced receptor internalization upto 10 uM by immunofluorescence-based assay. The format is functional, cell-based. The procedure, abridged: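 Immunofluorescence microscopy with sst2-specific antibody R2-88 on HEK-sst2 cells treated 30 min with vehicle, 100 nM [Tyr3]-octreotide, 100 nM [Tyr3]-octreotide plus 100-fold excess (10 μM) analogue, or analogue alone at 10 μM; internalization scored as punctate perinuclear staining.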

Activity calls are given as the source filed them. The calls are words filed in the database; no cut-off is given here.

T1 sequence (P30874 whole entry): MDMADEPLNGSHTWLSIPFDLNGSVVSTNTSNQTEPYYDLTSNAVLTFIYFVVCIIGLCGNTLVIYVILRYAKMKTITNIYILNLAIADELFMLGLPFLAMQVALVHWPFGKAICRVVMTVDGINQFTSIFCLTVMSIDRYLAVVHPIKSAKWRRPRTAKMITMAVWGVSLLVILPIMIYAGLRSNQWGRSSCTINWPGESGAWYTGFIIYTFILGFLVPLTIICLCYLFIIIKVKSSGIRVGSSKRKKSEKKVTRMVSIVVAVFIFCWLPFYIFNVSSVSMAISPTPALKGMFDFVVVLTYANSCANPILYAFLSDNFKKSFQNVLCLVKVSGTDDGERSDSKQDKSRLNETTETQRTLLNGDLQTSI

A word on the IC50: it is the concentration that gives 50% inhibition. For the molecule `C[C@@H](O)[C@@H]1NC(=O)[C@H](CCCCN)NC(=O)[C@@H](Cc2c[nH]c3ccccc23)NC(=O)[C@H](Cc2ccc(O)c(I)c2)NC(=O)[C@H](NC(=O)[C@H](Cc2ccc([N+](=O)[O-])cc2)NC(=O)CN2CCN(CC(=O)O)CCN(CC(=O)O)CCN(CC(=O)O)CC2)CSSC[C@@H](C(=O)N[C@H](Cc2ccc(O)cc2)C(N)=O)NC1=O`, the half-inhibitory concentration (IC50) in assay [1] is more than 1000 nM; in assay [2], 1.2 nM; in assay [3] it was more than 1000 nM; in assay [4] it was 455 nM; in assay [5], more than 1000 nM.

Take `C[C@@H](O)[C@@H]1NC(=O)[C@H](CCCCN)NC(=O)[C@@H](Cc2ccc(NC(N)=O)cc2)NC(=O)[C@H](Cc2ccc(NC(=O)[C@@H]3CC(=O)NC(=O)N3)cc2)NC(=O)[C@H](NC(=O)[C@@H](Cc2ccc(Cl)cc2)NC(=O)CN2CCN(CC(=O)O)CCN(CC(=O)O)CCN(CC(=O)O)CC2)CSSC[C@@H](C(=O)N[C@@H](Cc2ccc3ccccc3c2)C(N)=O)NC1=O`: the result in assay [6] was inactive. Further, the result in assay [7] and in assay [8] was Active.

As to `C[C@@H](O)[C@@H]1NC(=O)[C@H](CCCCN)NC(=O)[C@@H](Cc2ccc(NC(N)=O)cc2)NC(=O)[C@H](Cc2ccc(NC(=O)[C@@H]3CC(=O)NC(=O)N3)cc2)NC(=O)[C@H](NC(=O)[C@H](Cc2ccc(Cl)cc2)NC(=O)CN2CCN(CC(=O)O)CCN(CC(=O)O)CCN(CC(=O)O)CC2)CSSC[C@@H](C(=O)N[C@@H](Cc2ccc3ccccc3c2)C(N)=O)NC1=O`, the IC50 in assay [1] was more than 1000 nM; in assay [2], 1.7 nM; in assay [3] it was more than 1000 nM; in [4] it was more than 1000 nM; in assay [5] it was more than 1000 nM.

With `C[C@@H](O)[C@@H]1NC(=O)[C@H](CCCCN)NC(=O)[C@@H](Cc2c[nH]c3ccccc23)NC(=O)[C@H](Cc2ccc(NC(N)=O)cc2)NC(=O)[C@H](NC(=O)[C@H](Cc2ccc(Cl)cc2)NC(=O)CCOCCOCCOCCNC(=O)CN2CCN(CC(=O)O)CCN(CC(=O)O)CCN(CC(=O)O)CC2)CSSC[C@@H](C(=O)N[C@@H](Cc2ccc3ccccc3c2)C(N)=O)NC1=O`, the IC50 was more than 1000 nM in assay [1]; 40 nM in [2]; 88 nM in [3]; 728 nM in [4]; 895 nM in assay [5].

For the molecule `C[C@@H](O)[C@@H]1NC(=O)[C@H](CCCCN)NC(=O)[C@@H](Cc2c[nH]c3ccccc23)NC(=O)[C@H](Cc2ccc(NC(N)=O)cc2)NC(=O)[C@H](NC(=O)[C@@H](N)Cc2ccc(Cl)cc2)CSSC[C@@H](C(=O)N[C@@H](Cc2ccc(NC(=O)[C@@H]3CC(=O)NC(=O)N3)cc2)C(N)=O)NC1=O`, the IC50 in assay [1] is more than 1000 nM; in [2], 27 nM; in [3], 162 nM; in [4], more than 1000 nM; in assay [5] it was 320 nM.

Take `C[C@@H](O)[C@@H]1NC(=O)[C@H](CCCCN)NC(=O)[C@@H](Cc2c[nH]c3ccc(F)cc23)NC(=O)[C@H](Cc2ccc(NC(N)=O)cc2)NC(=O)[C@H](NC(=O)[C@H](N)Cc2ccc(Cl)cc2)CSSC[C@@H](C(=O)N[C@@H](Cc2ccc3ccccc3c2)C(N)=O)NC1=O`: the result in assay [6] was inactive. In addition, the result in [7] and in [8] was Active.

As to `C[C@@H](O)[C@@H]1NC(=O)[C@H](CCCCN)NC(=O)[C@@H](Cc2ccc(NC(N)=O)cc2)NC(=O)[C@H](Cc2ccc(NC(=O)[C@@H]3CC(=O)NC(=O)N3)cc2)NC(=O)[C@H](NC(=O)[C@@H](Cc2ccc(Cl)cc2)NC(=O)CN2CCN(CC(=O)O)CCN(CC(=O)O)CCN(CC(=O)O)CC2)CSSC[C@@H](C(=O)N[C@H](Cc2ccc(O)cc2)C(N)=O)NC1=O`, the result in assay [6] was inactive. Further, the result in [7], in assay [8] and in assay [9] was Active.

Consider `C[C@@H](O)[C@@H]1NC(=O)[C@H](CCCCN)NC(=O)[C@@H](Cc2ccc(NC(N)=O)cc2)NC(=O)[C@H](Cc2ccc(O)cc2)NC(=O)[C@H](NC(=O)[C@@H](Cc2ccc([N+](=O)[O-])cc2)NC(=O)CN2CCN(CC(=O)O)CCN(CC(=O)O)CCN(CC(=O)O)CC2)CSSC[C@@H](C(=O)N[C@H](Cc2ccc(O)cc2)C(N)=O)NC1=O`, for which, in [6], the result was inactive. In addition, the result in assay [7], in assay [8] and in assay [9] was Active.

For `C[C@@H](O)[C@@H]1NC(=O)[C@H](CCCCN)NC(=O)[C@@H](Cc2ccc(NC(N)=O)cc2)NC(=O)[C@H](Cc2ccc(NC(=O)[C@@H]3CC(=O)NC(=O)N3)cc2)NC(=O)[C@H](NC(=O)[C@@H](N)Cc2ccc(Cl)cc2)CSSC[C@@H](C(=O)N[C@@H](Cc2ccc3ccccc3c2)C(N)=O)NC1=O`, the IC50 was more than 1000 nM in assay [1]; 2.4 nM in assay [2]; 83 nM in assay [3]; more than 1000 nM in assay [4]; more than 1000 nM in assay [5].

Turning to `C[C@@H](O)[C@@H]1NC(=O)[C@H](CCCCN)NC(=O)[C@@H](Cc2ccc(NC(N)=O)cc2)NC(=O)[C@H](Cc2ccc(NC(=O)[C@@H]3CC(=O)NC(=O)N3)cc2)NC(=O)[C@H](NC(=O)[C@H](N)Cc2ccc(Cl)cc2)CSSC[C@@H](C(=O)N[C@@H](Cc2ccc3ccccc3c2)C(N)=O)NC1=O`, the outcome in assay [6] was inactive. In addition, the outcome in [7] and in [8] was Active.

With `C[C@@H](O)[C@@H]1NC(=O)[C@H](CCCCN)NC(=O)[C@@H](Cc2ccc(NC(N)=O)cc2)NC(=O)[C@H](Cc2ccc(NC(=O)[C@@H]3CC(=O)NC(=O)N3)cc2)NC(=O)[C@H](NC(=O)[C@@H](N)Cc2ccc([N+](=O)[O-])cc2)CSSC[C@@H](C(=O)N[C@@H](Cc2ccc3ccccc3c2)C(N)=O)NC1=O`, the IC50 in assay [1] was more than 1000 nM; in assay [2] it was 2.7 nM; in assay [3], 451 nM; in assay [4], more than 1000 nM; in [5], more than 1000 nM.

As to `C[C@@H](O)[C@@H]1NC(=O)[C@H](CCCCN)NC(=O)[C@@H](Cc2c[nH]c3ccccc23)NC(=O)[C@H](Cc2ccc(O)cc2)NC(=O)[C@H](NC(=O)[C@H](N)Cc2ccc(Cl)cc2)CSSC[C@@H](C(=O)N[C@@H](Cc2ccc3ccccc3c2)C(N)=O)NC1=O`, the result in assay [6] was inactive. For the same molecule, the result in assay [7] and in [8] was Active.

Turning to `C[C@@H](O)[C@@H]1NC(=O)[C@H](CCCCN)NC(=O)[C@@H](Cc2c[nH]c3ccccc23)NC(=O)[C@H](Cc2ccc(O)cc2)NC(=O)[C@H](NC(=O)[C@@H](Cc2ccc([N+](=O)[O-])cc2)NC(=O)CN2CCN(CC(=O)O)CCN(CC(=O)O)CCN(CC(=O)O)CC2)CSSC[C@@H](C(=O)N[C@H](Cc2ccc(O)cc2)C(N)=O)NC1=O`, in assay [6], the outcome was inactive. The outcome in assay [7] and in assay [8] was Active.

With `C[C@@H](O)[C@@H]1NC(=O)[C@H](CCCCN)NC(=O)[C@@H](Cc2ccc(NC(N)=O)cc2)NC(=O)[C@H](Cc2ccc(O)cc2)NC(=O)[C@H](NC(=O)[C@@H](Cc2ccc([N+](=O)[O-])cc2)NC(=O)CN2CCN(CC(=O)O)CCN(CC(=O)O)CCN(CC(=O)O)CC2)CSSC[C@@H](C(=O)N[C@@H](Cc2ccc3ccccc3c2)C(N)=O)NC1=O`, the result in assay [6] was inactive. The result in assay [7] and in assay [8] was Active.

Turning to `C[C@@H](O)[C@@H]1NC(=O)[C@H](CCCCN)NC(=O)[C@@H](Cc2c[nH]c3ccccc23)NC(=O)[C@H](Cc2ccc(NC(N)=O)cc2)NC(=O)[C@H](NC(=O)[C@H](N)Cc2ccc(Cl)cc2)CSSC[C@@H](C(N)=O)NC1=O`, the outcome in assay [6] was inactive. The outcome in assay [7] and in assay [8] was Active.

As for `C[C@@H](O)[C@@H]1NC(=O)[C@H](CCCCN)NC(=O)[C@@H](Cc2c[nH]c3ccccc23)NC(=O)[C@H](Cc2ccc(NC(N)=O)cc2)NC(=O)[C@H](NC(=O)[C@@H](Cc2ccc(Cl)cc2)NC(=O)CCNC(=O)CN2CCN(CC(=O)O)CCN(CC(=O)O)CCN(CC(=O)O)CC2)CSSC[C@@H](C(=O)N[C@@H](Cc2ccc3ccccc3c2)C(N)=O)NC1=O`, the result in [6] was inactive. Also, the result in assay [7] and in assay [8] was Active.

As to `C[C@@H](O)[C@@H]1NC(=O)[C@H](CCCCN)NC(=O)[C@@H](Cc2ccc(NC(N)=O)cc2)NC(=O)[C@H](Cc2ccc(NC(=O)[C@@H]3CC(=O)NC(=O)N3)cc2)NC(=O)[C@H](NC(=O)[C@H](Cc2ccc(Cl)cc2)NC(=O)CN2CCN(CC(=O)O)CCN(CC(=O)O)CCN(CC(=O)O)CC2)CSSC[C@@H](C(=O)N[C@H](Cc2ccc(O)cc2)C(N)=O)NC1=O`, the IC50 in [1], in assay [3], in assay [4] and in [5] was more than 1000 nM each time.
